Key:
Rattus norvegicus [1] = assay: In vivo effect of DOPA accumulation in nonpretreated rat cortex at the dose of 50 umol/kg, sc ip; format: functional
How it was run: (§1)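 Untreated rats given test drug 50 μmol/kg sc 65 min before death, and NSD 1015 (decarboxylase inhibitor) 100 mg/kg ip 30 min before death. DOPA and 5-HTP in limbic, striatal and cortical regions measured by HPLC with electrochemical detection. Values are % of saline controls, mean ± SEM, n = 4. ANOVA with Fisher's test.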

D(2) dopamine receptor [2] = molecular target: T1, D(2) dopamine receptor (Bos taurus, UniProt P20288); assay: Binding affinity of [3H]spiroperidol to striatal Dopamine receptor D2 binding sites
How it was run: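 Calf striatal membranes, 1.5–2 mg/tube. Competition with [3H]spiroperidol (100 μL of 10 nM added to 1 mL) in Tris-HCl buffer with EDTA, NaCl, KCl, CaCl2, MgCl2, pH 7.2, run in triplicate. Incubated 40 min at 37 °C. Nonspecific binding with 1 μM (+)-butaclamol. GF/B filtration, scintillation counting; pIC50 as mean ± SEM.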

Rattus norvegicus [3] = assay: In vivo effect of 5-HTP accumulation in nonpretreated rat limbic system at the dose of 50 umol/kg, sc; format: functional; how it was run: as §1
D(2) dopamine receptor [4] = molecular target: T1, D(2) dopamine receptor; assay: Binding affinity of [3H]NPA to striatal Dopamine receptor D2
How it was run: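 Calf striatal membranes (homogenised in Tris salt buffer pH 7.4, preincubated 30 min at 35 °C, washed), 1.5–2 mg/tube. Competition with [3H]NPA (100 μL of 5 nM added to 1 mL) in 50 mM Tris-HCl, 1 mM EDTA, 4 mM MgCl2, 0.01% ascorbic acid, pH 7.2. Incubated 45 min at 25 °C. Nonspecific binding with 1 μM (+)-butaclamol. Filtration, scintillation counting; pIC50 as mean ± SEM.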

Rattus norvegicus [5] = assay: Effect of locomotor activity in reserpine pretreated rats at the dose of 50.0uM/Kg, sc ip after count of 30 minute; format: functional
How it was run: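 Rats given reserpine 5 mg/kg sc 18 h beforehand, then test drug sc immediately before the session. Photocell motility counts accumulated over 30 min, mean ± SEM, n = 3-4. In one arm haloperidol 0.3 mg/kg sc was given 30 min before drug. ANOVA with Fisher's test against controls.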

Rattus norvegicus [6] = assay: In vivo effect of 5-HTP accumulation in nonpretreated rat striatum at the dose of 50 umol/kg, sc; format: functional; how it was run: as §1
Rattus norvegicus [7] = assay: In vivo effect of DOPA accumulation in nonpretreated rat limbic system at the dose of 50 umol/kg, sc ip; format: functional; how it was run: as §1
Rattus norvegicus [8] = assay: In vivo effect of 5-HTP accumulation in nonpretreated rat cortex at the dose of 50 umol/kg, sc; format: functional; how it was run: as §1
Rattus norvegicus [9] = assay: Effect of locomotor activity in nonpretreated rats at the dose of 50.0uM/Kg, sc; format: functional
How it was run: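 Untreated rats given test drug sc 5 min before the session. Photocell motility boxes recorded accumulated counts over 30 min, with gross behaviour observed. Activity expressed as % of saline controls, mean ± SEM. ANOVA with Fisher's test.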

Rattus norvegicus [10] = assay: In vivo effect of DOPA accumulation in nonpretreated rat striatum at the dose of 50 umol/kg, sc ip; format: functional; how it was run: as §1
Rattus norvegicus [11] = assay: Effect of locomotor activity in reserpine pretreated rats at the dose of 25.0uM/Kg, sc ip after count of 30 minute; format: functional
How it was run: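 Reserpine 5 mg/kg sc given 18 h before; test drug sc immediately before session; haloperidol 0.3 mg/kg sc injected 30 min before test drug. Photocell motility boxes, accumulated counts over 30 min, with gross behaviour observed through mirror; mean ± SEM, n = 3-4; Anova with Fischer's test versus saline controls. Injection volume 5 mL/kg, near-neutral pH.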

T1 sequence (P20288 whole entry): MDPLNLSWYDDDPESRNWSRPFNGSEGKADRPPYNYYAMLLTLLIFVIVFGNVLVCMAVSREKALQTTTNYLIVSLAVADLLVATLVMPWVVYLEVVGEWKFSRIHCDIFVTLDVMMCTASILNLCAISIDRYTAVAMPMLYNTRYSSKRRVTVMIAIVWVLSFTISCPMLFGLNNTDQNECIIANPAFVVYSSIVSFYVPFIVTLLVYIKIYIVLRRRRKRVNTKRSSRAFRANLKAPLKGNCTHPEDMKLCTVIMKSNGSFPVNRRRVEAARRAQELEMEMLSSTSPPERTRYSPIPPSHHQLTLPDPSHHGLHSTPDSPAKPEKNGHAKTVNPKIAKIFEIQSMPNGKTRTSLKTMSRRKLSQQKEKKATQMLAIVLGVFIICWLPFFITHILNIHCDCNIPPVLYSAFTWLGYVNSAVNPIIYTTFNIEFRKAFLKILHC

Q: For CCCN(CCC)[C@@H]1Cc2cc(O)ccc2C[C@H]1C (racemic), which Control (Rattus norvegicus [1]) is on record?
A: Its Control is 217%.

Q: And the IC50 (D(2) dopamine receptor [2])?
A: Its IC50 is 26.9 µM.

Q: What about the Control (Rattus norvegicus [3]) of the same compound?
A: Its Control is 136%.

Q: And the IC50 (D(2) dopamine receptor [4])?
A: Its IC50 is 1.02 µM.

Q: What about the Activity (Rattus norvegicus [5]) of the same compound?
A: The Activity was 331 µM/kg.

Q: And the Control (Rattus norvegicus [6])?
A: The Control was 117%.

Q: And the Control (Rattus norvegicus [7])?
A: Its Control is 146%.

Q: What about the Control (Rattus norvegicus [8]) of the same compound?
A: The Control was 147%.

Q: What about the Activity (Rattus norvegicus [9]) of the same compound?
A: The Activity was 147 µM/kg.

Q: And the Control (Rattus norvegicus [10])?
A: The Control was 247%.

Q: For O=C(CCCN1CCC(O)(c2ccc(Cl)cc2)CC1)c1ccc(F)cc1 [HALOPERIDOL], which Activity (Rattus norvegicus [11]) is on record?
A: Its Activity is 573 counts/30 min.

Source: ChEMBL document CHEMBL1124995, “Synthesis and pharmacology of the enantiomers of cis-7-hydroxy-3-methyl-2-(dipropylamino)tetralin” (J Med Chem, 1990)
